We go through one compound from ChEMBL document CHEMBL4354873, “Rationally Designed Small-Molecule Inhibitors Targeting an Unconventional Pocket on the TLR8 Protein-Protein Interface” (J Med Chem, 2020).

Calls of active or inactive are those of the source. The rule behind the calls is not given here.

Holding throughout (format): cell-based
Assay [1] addresses T1, Toll-like receptor 9 (Homo sapiens) (UniProt Q9NR96).
T1 sequence (whole entry): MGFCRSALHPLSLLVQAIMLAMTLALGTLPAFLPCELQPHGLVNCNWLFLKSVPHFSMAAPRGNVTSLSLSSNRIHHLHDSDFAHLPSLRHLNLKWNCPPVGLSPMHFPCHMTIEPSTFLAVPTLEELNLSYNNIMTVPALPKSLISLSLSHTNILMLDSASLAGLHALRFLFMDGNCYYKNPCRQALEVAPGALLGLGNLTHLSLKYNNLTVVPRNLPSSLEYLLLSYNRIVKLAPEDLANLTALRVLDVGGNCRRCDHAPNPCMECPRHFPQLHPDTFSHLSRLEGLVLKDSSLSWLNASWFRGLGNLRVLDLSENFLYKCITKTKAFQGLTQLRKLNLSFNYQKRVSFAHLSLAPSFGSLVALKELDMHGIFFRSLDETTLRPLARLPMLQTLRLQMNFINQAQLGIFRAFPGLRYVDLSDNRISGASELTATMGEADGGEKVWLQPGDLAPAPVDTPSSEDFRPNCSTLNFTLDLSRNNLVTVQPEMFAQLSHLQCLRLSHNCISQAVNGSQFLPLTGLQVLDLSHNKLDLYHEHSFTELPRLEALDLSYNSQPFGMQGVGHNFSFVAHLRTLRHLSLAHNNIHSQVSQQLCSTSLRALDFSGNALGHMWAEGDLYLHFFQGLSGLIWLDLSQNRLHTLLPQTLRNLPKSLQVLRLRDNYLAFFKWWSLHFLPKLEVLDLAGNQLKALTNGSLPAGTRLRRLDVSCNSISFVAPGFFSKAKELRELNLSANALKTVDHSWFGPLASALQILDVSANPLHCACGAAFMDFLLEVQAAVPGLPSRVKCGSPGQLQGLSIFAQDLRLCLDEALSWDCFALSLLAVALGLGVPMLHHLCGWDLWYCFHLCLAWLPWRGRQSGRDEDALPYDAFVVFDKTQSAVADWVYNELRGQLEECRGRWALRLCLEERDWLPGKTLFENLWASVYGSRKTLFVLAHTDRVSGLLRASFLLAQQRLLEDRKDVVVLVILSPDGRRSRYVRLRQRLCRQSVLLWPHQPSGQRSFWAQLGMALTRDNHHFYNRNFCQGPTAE
Briefly: Inhibition of human TLR9 expressed in HEK-Blue cells assessed as inhibition of ODN2006-induced NF-kappaB activation at 20 uM measured after 24 hrs by quanti-blue based SEAP reporter gene assay. Summed up: (§1)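 HEK-Blue SEAP format: 4 × 10⁴ cells/well in DMEM with ligand plus compound, 24 h at 37 °C. Supernatant mixed with QUANTI-Blue up to 1 h, then A620 read. Ligands: Pam3CSK4 100 ng/mL (TLR1/2), Pam2CSK4 100 ng/mL (TLR2/6), poly(I:C) 5 µg/mL (TLR3), LPS 20 ng/mL (TLR4), flagellin 50 ng/mL (TLR5), R848 1 µg/mL (TLR7), R848 2 µg/mL (TLR8), ODN2006 0.5 µM (TLR9). Mean ± s.d.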
(In a reporter assay the amount or activity of a reporter protein is the signal.)

Assay [2] deals with T2, Toll-like receptor 8 (Homo sapiens) (UniProt Q9NR97).
T2 sequence (whole entry): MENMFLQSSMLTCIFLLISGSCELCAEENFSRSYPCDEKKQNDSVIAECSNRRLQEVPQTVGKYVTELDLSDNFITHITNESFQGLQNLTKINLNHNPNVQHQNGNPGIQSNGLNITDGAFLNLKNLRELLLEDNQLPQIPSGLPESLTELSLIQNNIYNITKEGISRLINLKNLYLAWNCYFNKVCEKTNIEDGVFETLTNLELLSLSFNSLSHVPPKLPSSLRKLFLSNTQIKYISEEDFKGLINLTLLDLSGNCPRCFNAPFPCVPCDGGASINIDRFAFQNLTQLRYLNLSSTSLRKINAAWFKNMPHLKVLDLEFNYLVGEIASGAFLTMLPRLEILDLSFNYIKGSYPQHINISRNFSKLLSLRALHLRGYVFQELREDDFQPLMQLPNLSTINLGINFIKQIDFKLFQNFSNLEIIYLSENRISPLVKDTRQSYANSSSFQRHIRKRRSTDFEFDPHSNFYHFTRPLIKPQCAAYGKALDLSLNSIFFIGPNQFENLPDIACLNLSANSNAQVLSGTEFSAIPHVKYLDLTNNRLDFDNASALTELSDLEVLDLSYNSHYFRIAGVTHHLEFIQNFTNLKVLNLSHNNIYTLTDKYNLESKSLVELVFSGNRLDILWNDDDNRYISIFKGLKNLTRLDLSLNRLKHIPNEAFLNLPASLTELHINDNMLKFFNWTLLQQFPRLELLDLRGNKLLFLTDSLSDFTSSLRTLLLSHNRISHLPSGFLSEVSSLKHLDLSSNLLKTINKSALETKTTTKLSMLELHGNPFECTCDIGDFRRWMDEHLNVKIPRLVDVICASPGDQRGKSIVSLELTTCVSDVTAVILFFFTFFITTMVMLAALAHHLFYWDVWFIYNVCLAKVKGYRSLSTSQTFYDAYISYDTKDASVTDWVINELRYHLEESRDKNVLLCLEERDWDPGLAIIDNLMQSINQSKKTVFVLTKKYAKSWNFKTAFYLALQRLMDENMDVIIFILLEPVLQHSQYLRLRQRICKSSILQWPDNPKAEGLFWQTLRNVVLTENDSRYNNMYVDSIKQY
The assay is described as follows: Inhibition of human TLR8 expressed in HEK-Blue cells assessed as inhibition of R848-induced NF-kappaB activation at 20 uM measured after 24 hrs by quanti-blue based SEAP reporter gene assay. A digest of the protocol:
as §1

Assay [3] addresses T2, Toll-like receptor 8 (Homo sapiens). The assay is described as follows: Inhibition of TLR8 in human monocytes assessed as reduction in R848-induced TRAF3 expression measured after 2 hrs by Western blot analysis. A digest of the protocol: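 Monocyte cell lines, 2 × 10⁶/well, differentiated with PMA 100 ng/mL for 24 h. After washes, cells in unsupplemented RPMI received R848 1 µg/mL with varying compound concentrations for 2 h. Nuclear/cytoplasmic fractions extracted and resolved on 10% SDS-PAGE. Blots probed for p65, TRAF3 and p-IRAK4 (1:1000); lamin A/C (nuclear) and β-actin (cytoplasmic) as loading controls.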
Background: In western blotting, separated proteins are transferred to a membrane and probed.

Assay [4] shares this target. Briefly: (§2) Inhibition of human TLR8 expressed in HEK-Blue cells assessed as inhibition of R848-induced NF-kappaB activation measured after 24 hrs by quanti-blue based SEAP reporter gene assay.
The target of another assay is T3, Toll-like receptor 8 (Homo sapiens, UniProt Q9NR97).
T3 sequence (Q9NR97 whole entry): T2 sequence (whole entry)
Described as §2.

What is called IC50 is the concentration at which inhibition is half-maximal.

In the case of `CSc1nnc(CCCO)n1-c1cc(C)c(C)c(C)c1`, the inhibition result in assay [1] is “inactive”. Moreover, the inhibition entry in assay [2] was “Active”. Moreover, the inhibition entry in assay [3] and in assay [4] was “Dose-dependent effect” each time. The half-maximal inhibitory concentration (IC50) on Toll-like receptor 8 is 30 nM.
